Experimental data reported in ChEMBL document CHEMBL2380224, “Fragment-based ligand design of novel potent inhibitors of tankyrases” (J Med Chem, 2013).

Experiments:
[1] = target: T1, Poly [ADP-ribose] polymerase tankyrase-2 (Homo sapiens, UniProt Q9H2K2); assay: Binding affinity to 6His-tagged TNKS2 PARP domain (947 to 1162) (unknown origin) expressed in Escherichia coli BL21(DE3) by surface plasmon resonance analysis
T1 sequence (Q9H2K2 whole entry): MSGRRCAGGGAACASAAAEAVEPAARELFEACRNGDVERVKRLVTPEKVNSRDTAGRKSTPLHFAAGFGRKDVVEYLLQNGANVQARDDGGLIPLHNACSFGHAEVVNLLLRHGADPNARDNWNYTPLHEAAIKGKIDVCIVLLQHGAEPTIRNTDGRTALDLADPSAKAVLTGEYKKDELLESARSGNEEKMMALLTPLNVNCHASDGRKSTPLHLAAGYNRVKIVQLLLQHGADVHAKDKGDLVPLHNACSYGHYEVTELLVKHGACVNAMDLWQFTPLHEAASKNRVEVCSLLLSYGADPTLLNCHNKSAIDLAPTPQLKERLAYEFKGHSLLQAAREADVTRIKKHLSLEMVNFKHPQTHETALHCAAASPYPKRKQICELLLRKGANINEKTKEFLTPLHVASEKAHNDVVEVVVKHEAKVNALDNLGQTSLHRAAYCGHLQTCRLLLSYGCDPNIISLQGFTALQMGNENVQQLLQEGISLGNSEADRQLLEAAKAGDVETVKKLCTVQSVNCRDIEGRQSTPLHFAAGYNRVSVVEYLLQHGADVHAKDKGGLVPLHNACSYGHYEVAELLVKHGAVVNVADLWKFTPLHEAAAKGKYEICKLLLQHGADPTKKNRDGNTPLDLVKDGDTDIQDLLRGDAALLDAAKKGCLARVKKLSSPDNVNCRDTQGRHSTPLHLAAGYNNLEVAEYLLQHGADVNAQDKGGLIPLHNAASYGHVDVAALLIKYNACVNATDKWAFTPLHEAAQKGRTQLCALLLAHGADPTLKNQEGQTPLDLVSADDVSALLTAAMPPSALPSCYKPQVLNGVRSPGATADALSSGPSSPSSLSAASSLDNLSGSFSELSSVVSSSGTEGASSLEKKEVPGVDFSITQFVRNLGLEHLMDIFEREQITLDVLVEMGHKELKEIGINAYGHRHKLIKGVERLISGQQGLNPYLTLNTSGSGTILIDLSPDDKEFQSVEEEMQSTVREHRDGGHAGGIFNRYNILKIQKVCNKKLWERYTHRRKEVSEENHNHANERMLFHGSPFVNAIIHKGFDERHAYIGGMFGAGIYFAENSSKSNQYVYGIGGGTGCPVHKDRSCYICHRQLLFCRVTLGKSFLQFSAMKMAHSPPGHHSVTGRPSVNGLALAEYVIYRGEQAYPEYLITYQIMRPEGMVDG
Method in brief: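 SPR on a Biacore instrument. Running buffer: 20 mM PBS pH 7.4, 0.05% Tween20, 2% DMSO. His-tagged TNKS2 (20 μg/mL in 20 mM PBS pH 7.4) was capture-coupled at 10 μL/min onto a Ni²⁺/NHS doubly preactivated NTA chip, to a target of 5000 RU.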

[2] = target: T2, Protein mono-ADP-ribosyltransferase PARP11 (Homo sapiens) (UniProt Q9NR21); assay: Inhibition of PARP11 (unknown origin) at 10 uM relative to control
T2 sequence (whole entry): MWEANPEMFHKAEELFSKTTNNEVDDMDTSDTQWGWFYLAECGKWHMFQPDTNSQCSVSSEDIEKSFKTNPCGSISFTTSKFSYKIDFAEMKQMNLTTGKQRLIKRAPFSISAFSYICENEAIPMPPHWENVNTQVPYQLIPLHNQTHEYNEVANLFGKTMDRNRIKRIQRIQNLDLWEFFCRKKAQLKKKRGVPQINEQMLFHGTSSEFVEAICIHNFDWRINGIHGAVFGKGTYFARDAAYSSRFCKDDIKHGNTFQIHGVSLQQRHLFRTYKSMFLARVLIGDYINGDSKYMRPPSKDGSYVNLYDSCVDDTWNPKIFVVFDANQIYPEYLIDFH

[3] = target: Poly [ADP-ribose] polymerase 2 (Homo sapiens, UniProt Q9UGN5); assay: Inhibition of PARP2 (unknown origin)
Sequence of Poly [ADP-ribose] polymerase 2 (Q9UGN5 whole entry, the tested form may be a part): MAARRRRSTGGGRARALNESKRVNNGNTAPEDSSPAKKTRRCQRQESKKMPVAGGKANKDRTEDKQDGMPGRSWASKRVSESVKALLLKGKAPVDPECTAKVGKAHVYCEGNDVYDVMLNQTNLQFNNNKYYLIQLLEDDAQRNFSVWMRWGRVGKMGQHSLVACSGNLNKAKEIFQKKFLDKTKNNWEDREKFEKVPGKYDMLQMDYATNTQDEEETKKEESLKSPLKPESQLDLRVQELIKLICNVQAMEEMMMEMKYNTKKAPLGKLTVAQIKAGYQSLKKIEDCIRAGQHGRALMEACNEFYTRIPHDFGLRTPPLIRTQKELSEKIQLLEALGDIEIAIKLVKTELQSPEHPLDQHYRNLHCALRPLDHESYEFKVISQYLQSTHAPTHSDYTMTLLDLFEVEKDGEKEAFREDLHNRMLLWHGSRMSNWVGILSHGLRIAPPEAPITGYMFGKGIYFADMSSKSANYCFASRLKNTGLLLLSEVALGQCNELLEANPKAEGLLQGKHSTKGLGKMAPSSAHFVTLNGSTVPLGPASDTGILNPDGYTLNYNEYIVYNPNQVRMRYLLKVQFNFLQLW

[4] = organism: Homo sapiens; assay: Selectivity ratio of IC50 for PARP3 (unknown origin) to IC50 for TNKS2 PARP domain (947 to 1162) (unknown origin)

Molecule `Cc1cc(=O)[nH]c2cc(-c3ccccc3F)ccc12` has a Kd [1] of 280 nM, an inhibition [2] of 23% and an IC50 [3] of over 10000 nM. It also gave a Ratio IC50 [4] of over 100.
